Experimental data published in ChEMBL document CHEMBL4270537, “Design and biological evaluation of novel triaryl pyrazoline derivatives with dioxane moiety for selective BRAFV600E inhibition” (Eur J Med Chem, 2018).
Calls of active or inactive are those of the source. No cut-off for these calls is given here.

Legend:
[1] = Antiproliferative activity against human WM1361 cells after 48 hrs by MTT assay; assay type: functional; conditions: WM1361, 48 h
Method in brief: (§1)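 MTT reduction assay. Cell lines grown to log phase in DMEM with 10% FBS (A375 in DMEM with sodium pyruvate added), seeded at 10⁴ cells/well in 96-well plates. Three replicate wells per concentration, each assay run three times, GI50 averaged.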

[2] = system: HT-29; test: Antiproliferative activity against human HT-29 cells after 48 hrs by MTT assay; assay type: functional; conditions: HT-29, 48 h; method in brief: as §1
[3] = biological target: Mitogen-activated protein kinase 8 (Homo sapiens, UniProt P45983); test: Inhibition of N-terminal flag-tagged JNK1 (unknown origin) expressed in baculovirus expression system after 60 mins in presence of [gamma-32P]ATP by topcount scintillation method
Sequence of Mitogen-activated protein kinase 8 (P45983 whole entry): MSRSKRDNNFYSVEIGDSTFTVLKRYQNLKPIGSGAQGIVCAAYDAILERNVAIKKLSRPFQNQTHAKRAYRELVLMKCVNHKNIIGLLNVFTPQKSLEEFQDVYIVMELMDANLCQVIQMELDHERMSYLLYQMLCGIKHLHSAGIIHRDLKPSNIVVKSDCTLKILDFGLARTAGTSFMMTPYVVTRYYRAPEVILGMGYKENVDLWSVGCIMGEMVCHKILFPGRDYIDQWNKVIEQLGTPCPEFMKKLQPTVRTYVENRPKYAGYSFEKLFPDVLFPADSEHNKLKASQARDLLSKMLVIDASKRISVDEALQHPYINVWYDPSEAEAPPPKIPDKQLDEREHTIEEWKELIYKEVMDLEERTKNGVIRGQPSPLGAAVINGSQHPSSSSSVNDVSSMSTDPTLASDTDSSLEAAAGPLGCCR
Method in brief: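 Baculovirus-expressed N-terminal FLAG-tagged kinases in 25 mM HEPES pH 7.5, 10 mM Mg acetate, 1 mM DTT, 0.5 µM ATP plus [γ-³²P]ATP, 50 µL. p38α: 100 ng enzyme, MBP substrate. JNK1: 10 ng enzyme, 1 µg c-Jun. Compound and enzyme preincubated 5 min, ATP started the reaction, 60 min at 30 °C. Stopped with 10% TCA, filtered, washed with 3% phosphoric acid, counted by TopCount.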

[4] = system: A-375; test: Induction of apoptosis in human A375 cells assessed as viable cells at 2 uM after 24 hrs by Annexin V-FITC/PI staining based flow cytometry (reference value: 89.4%); assay type: functional; conditions: A-375, 24 h, read-out: Activity
[5] = system: A-375; test: Induction of apoptosis in human A375 cells assessed as early apoptotic cells at 2 uM after 24 hrs by Annexin V-FITC/PI staining based flow cytometry (reference value: 5.42%); assay type: functional
Method in brief: (§2)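 Apoptosis time course. A375 cells in 24-well plates (about 10⁵/well) at 2 µM for 0, 24, 48 and 72 h. Harvested by trypsin, washed in PBS, stained 15 min at room temperature in the dark with Annexin V-FITC/PI, analysed by flow cytometry.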

[6] = system: A-375; test: Induction of apoptosis in human A375 cells assessed as late apoptotic cells at 2 uM after 24 hrs by Annexin V-FITC/PI staining based flow cytometry (reference value: 3.61%); assay type: functional; method in brief: as §2
[7] = system: A-375; test: Induction of apoptosis in human A375 cells assessed as necrotic cells at 2 uM after 24 hrs by Annexin V-FITC/PI staining based flow cytometry (reference value: 1.55%); assay type: functional
[8] = system: A-375; test: Induction of apoptosis in human A375 cells assessed as viable cells at 2 uM after 48 hrs by Annexin V-FITC/PI staining based flow cytometry (reference value: 89.4%); assay type: functional; conditions: A-375, 48 h, read-out: Activity
[9] = system: A-375; test: Induction of apoptosis in human A375 cells assessed as late apoptotic cells at 2 uM after 48 hrs by Annexin V-FITC/PI staining based flow cytometry (reference value: 3.61%); assay type: functional; method in brief: as §2
[10] = system: A-375; test: Induction of apoptosis in human A375 cells assessed as necrotic cells at 2 uM after 48 hrs by Annexin V-FITC/PI staining based flow cytometry (reference value: 1.55%); assay type: functional
[11] = system: A-375; test: Induction of apoptosis in human A375 cells assessed as viable cells at 2 uM after 72 hrs by Annexin V-FITC/PI staining based flow cytometry (reference value: 89.4%); assay type: functional; conditions: A-375, 72 h, read-out: Activity
[12] = system: A-375; test: Induction of apoptosis in human A375 cells assessed as early apoptotic cells at 2 uM after 72 hrs by Annexin V-FITC/PI staining based flow cytometry (reference value: 5.42%); assay type: functional; method in brief: as §2
[13] = system: A-375; test: Induction of apoptosis in human A375 cells assessed as necrotic cells at 2 uM after 72 hrs by Annexin V-FITC/PI staining based flow cytometry (reference value: 1.55%); assay type: functional
[14] = system: A-375; test: Induction of apoptosis in human A375 cells assessed as necrotic cells at 5 uM after 24 hrs by Annexin V-FITC/PI staining based flow cytometry (reference value: 1.61%); assay type: functional
[15] = system: A-375; test: Induction of apoptosis in human A375 cells assessed as viable cells at 10 uM after 24 hrs by Annexin V-FITC/PI staining based flow cytometry (reference value: 88.7%); assay type: functional; conditions: A-375, 24 h, read-out: Activity
[16] = system: A-375; test: Induction of apoptosis in human A375 cells assessed as late apoptotic cells at 20 uM after 24 hrs by Annexin V-FITC/PI staining based flow cytometry (reference value: 4.26%); assay type: functional
[17] = system: A-375; test: Cell cycle arrest in human A375 cells assessed as accumulation at G1 phase at 2 uM after 24 hrs by propidium iodide staining based flow cytometry (reference value: 73.6%); assay type: functional
[18] = system: A-375; test: Cell cycle arrest in human A375 cells assessed as accumulation at S phase at 2 uM after 24 hrs by propidium iodide staining based flow cytometry (reference value: 21.3%); assay type: functional
[19] = system: A-375; test: Cell cycle arrest in human A375 cells assessed as accumulation at G1 phase at 2 uM after 48 hrs by propidium iodide staining based flow cytometry (reference value: 73.6%); assay type: functional
[20] = system: A-375; test: Cell cycle arrest in human A375 cells assessed as accumulation at G2/M phase at 2 uM after 48 hrs by propidium iodide staining based flow cytometry (reference value: 5.1%); assay type: functional
[21] = system: A-375; test: Cell cycle arrest in human A375 cells assessed as accumulation at G1 phase at 5 uM after 24 hrs by propidium iodide staining based flow cytometry (reference value: 73.6%); assay type: functional
[22] = system: A-375; test: Cell cycle arrest in human A375 cells assessed as accumulation at S phase at 5 uM after 24 hrs by propidium iodide staining based flow cytometry (reference value: 21.3%); assay type: functional
[23] = system: A-375; test: Cell cycle arrest in human A375 cells assessed as accumulation at G1 phase at 10 uM after 24 hrs by propidium iodide staining based flow cytometry (reference value: 73.6%); assay type: functional
[24] = system: A-375; test: Cell cycle arrest in human A375 cells assessed as accumulation at S phase at 10 uM after 24 hrs by propidium iodide staining based flow cytometry (reference value: 21.3%); assay type: functional
[25] = system: A-375; test: Cell cycle arrest in human A375 cells assessed as accumulation at G1 phase at 20 uM after 24 hrs by propidium iodide staining based flow cytometry (reference value: 73.6%); assay type: functional
[26] = Effect on total ERK1/2 protein level in human WM1361 cells after 30 mins by Western blot analysis; assay type: ADME, cell-based; conditions: 0.5 h
Method in brief: (§3)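 Western blot. Cells rinsed in cold PBS, lysed 30 min on ice in RIPA with protease inhibitors (1:100), cleared at 12,000 g, 4 °C. Protein measured by BCA, resolved by SDS-PAGE, transferred to PVDF, blocked in skim milk. Primary antibodies 1:500 overnight at 4 °C; secondary 1:5000 for 1 h at room temperature.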

[27] = system: A-375; test: Effect on total MEK1/2 protein level in human A375 cells after 30 mins by Western blot analysis; assay type: ADME, cell-based; conditions: a-375, 0.5 h; method in brief: as §3
[28] = system: A-375; test: Effect on total ERK1/2 protein level in human A375 cells after 30 mins by Western blot analysis; assay type: ADME, cell-based; conditions: a-375, 0.5 h; method in brief: as §3
[29] = biological target: Serine/threonine-protein kinase B-raf (Homo sapiens, UniProt P15056); test: Inhibition of wild type BRAF in human WM1361 cells assessed as decrease in MEK1/2 phosphorylation up to 5 uM after 30 mins by Western blot analysis; assay type: cell-based
Sequence of Serine/threonine-protein kinase B-raf (P15056 whole entry): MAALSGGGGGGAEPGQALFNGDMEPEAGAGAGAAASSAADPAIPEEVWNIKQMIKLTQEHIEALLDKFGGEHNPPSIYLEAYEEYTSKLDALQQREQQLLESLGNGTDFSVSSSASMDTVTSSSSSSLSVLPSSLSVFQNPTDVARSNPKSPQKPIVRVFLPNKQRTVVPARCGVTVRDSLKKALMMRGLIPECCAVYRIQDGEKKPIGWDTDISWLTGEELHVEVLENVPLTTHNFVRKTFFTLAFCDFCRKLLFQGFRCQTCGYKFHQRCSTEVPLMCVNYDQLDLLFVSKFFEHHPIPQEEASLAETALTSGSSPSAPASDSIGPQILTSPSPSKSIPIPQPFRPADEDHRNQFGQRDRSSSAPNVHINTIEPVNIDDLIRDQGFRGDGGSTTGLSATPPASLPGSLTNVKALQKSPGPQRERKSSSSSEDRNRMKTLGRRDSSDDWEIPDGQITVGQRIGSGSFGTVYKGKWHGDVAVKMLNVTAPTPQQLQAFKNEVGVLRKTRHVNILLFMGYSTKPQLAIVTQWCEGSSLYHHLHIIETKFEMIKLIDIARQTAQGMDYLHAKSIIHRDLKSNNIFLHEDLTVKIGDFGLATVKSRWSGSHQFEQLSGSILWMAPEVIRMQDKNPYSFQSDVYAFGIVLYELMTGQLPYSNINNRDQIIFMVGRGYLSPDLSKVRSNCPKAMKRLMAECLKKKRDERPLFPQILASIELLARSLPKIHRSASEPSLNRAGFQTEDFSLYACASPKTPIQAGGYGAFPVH

COc1cccc(C2=NN(C(=S)Nc3ccccc3)C(c3ccc4c(c3)OCCO4)C2)c1 (centres undefined)
GI50 [1]: > 200 µM | GI50 [2]: 2.92 µM | IC50 [3]: > 200 µM | viability at 2 µM [4]: 80.8% | Activity [5]: 10.9% | Activity [6]: 6.76% | Activity [7]: 2.56% | viability at 2 µM [8]: 74.5% | Activity [9]: 5.37% | Activity [10]: 3.05% | viability at 2 µM [11]: 71.1% | Activity [12]: 20.2% | Activity [13]: 2.24% | Activity [14]: 3.6% | viability at 10 µM [15]: 41.5% | Activity [16]: 11% | Activity [17]: 72.4% | Activity [18]: 17.3% | Activity [19]: 58.8% | Activity [20]: 15% | Activity [21]: 61.3% | Activity [22]: 28.4% | Activity [23]: 68.1% | Activity [24]: 13.8% | Activity [25]: 52.8% | Activity [26]: Non-Toxic | Activity [27]: Non-Toxic | Activity [28]: Non-Toxic | inhibition [29]: inactive
